Screening data from PubChem BioAssay.
The entries come from a sample that favours hits as a whole.
IDH1 mut inh = inhibitors of human IDH1 R132H; IDH1 R132H reductase, diaphorase/resazurin fluorescence, 60 min; AID 624101; O75874; actives 0.18% (n = 70,000); inhibition, % at 10 µM; in the data active = inhibition above about 34%; inconclusive = no clear call, values can overlap the other calls; inactive = below about 11%;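 also: 0% = DMSO and 100% = no enzyme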
GASC1 inh = inhibitors of human demethylase GASC-1 KDM4C; actives 0.15% (n = 96,000); inhibition, % at 12.5 µM; AID 720574; Q9H3R0; GST-KDM4C 2-372, H3K9me3 peptide, LANCE TR-FRET;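 active = mean replicate inhibition above about 25%, with at least 55% of replicates also reaching it, limit read from the data, passing the limit was not always enough; inconclusive = only one of those two conditions met; inactive = neither condition met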
Target sequence (Q9H3R0 2-372 limits assumed): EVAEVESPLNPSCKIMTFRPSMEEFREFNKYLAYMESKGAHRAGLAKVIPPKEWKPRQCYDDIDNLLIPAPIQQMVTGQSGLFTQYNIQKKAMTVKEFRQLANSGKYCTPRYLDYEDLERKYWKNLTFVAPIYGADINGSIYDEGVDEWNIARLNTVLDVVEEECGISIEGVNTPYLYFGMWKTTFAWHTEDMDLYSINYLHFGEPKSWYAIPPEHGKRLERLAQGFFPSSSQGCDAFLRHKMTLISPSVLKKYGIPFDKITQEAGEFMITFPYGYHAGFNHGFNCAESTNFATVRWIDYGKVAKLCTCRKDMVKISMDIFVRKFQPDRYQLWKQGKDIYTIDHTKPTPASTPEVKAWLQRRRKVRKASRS
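Test system: N-terminal GST-fused human GASC-1 (KDM4C) fragment, residues 2-372; quantity: GASC-1 enzyme at 10 nM final in reaction; dosing: single dose; schedule: 30 min demethylation and 1 h detection at room temperature; signal: LANCE TR-FRET, excitation 340 nm, emissions 618 and 671 nm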
T cruzi growth-1 = blocks T. cruzi growth in NIH3T3 culture. T. cruzi beta-gal in NIH3T3, GalScreen luminescence, 90 h. inhibition, % at 8.34 µM. actives 5.9% (n = 77,000);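 active = mean inhibition above about 93%, with at least 55% of replicates each passing it, limit read from the data, passing the limit was not always enough; inconclusive = only one of those two conditions holds; inactive = neither condition holds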
T cruzi growth-2 = blocks T. cruzi growth in NIH3T3 host cells; shares compounds with T cruzi growth-1; T. cruzi beta-gal in NIH3T3, GalScreen luminescence, 90 h; inhibition, % at 8.35 µM; actives 72% (n = 5,600); AID 651739;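 active = mean replicate inhibition above about 95% and at least 55% of replicates individually reaching it, limit read from the data; inconclusive = only one of the two criteria is met; inactive = neither criterion is met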
T cruzi growth-3 = blocks T. cruzi growth in NIH3T3 host cells; actives 21% (n = 5,600); T. cruzi beta-gal in NIH3T3, GalScreen luminescence, 90 h; AID 651740; shares compounds with T cruzi growth-1; inhibition, % at 2.09 µM;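 active = mean inhibition above about 95%, with at least 55% of replicates also reaching it, limit read from the data; inconclusive = meets just one of the two conditions; inactive = meets neither condition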;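 also: plate controls were neutral control median for no effect and positive control median for full effect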
3T3 cytotox = cytotoxicity in mouse NIH/3T3 fibroblasts | NIH/3T3 viability, CellTiter-Glo ATP luminescence, 90 h | actives 14% (n = 5,600) | cytotoxicity (signal decrease), % at 8.35 µM | shares compounds with T cruzi growth-1;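 active = mean signal decrease across replicates above about 35% based on untreated-well scatter, with enough replicates individually passing, limit read from the data; inconclusive = no rule stated though some were filed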;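 also: 0% = median of neutral control wells and 100% = median of positive control wells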
3T3 cytotox 2 = kills mouse NIH/3T3 fibroblasts; shares compounds with T cruzi growth-1; NIH/3T3 viability, CellTiter-Glo ATP luminescence, 90 h; inhibition, % at 24.9 µM; actives 56% (n = 5,600); AID 651744;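 active = mean loss of cell viability signal at or above a set limit, and enough replicates individually reaching it; inconclusive = meets only the mean limit or only the replicate share; inactive = meets neither condition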;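 also: 0% = median of neutral control wells and 100% = median of positive control wells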
An asterisk follows results filed as active; u = inconclusive; x = not tested or not shown.

SMILES | IDH1 mut inh | GASC1 inh | T cruzi growth-1 | T cruzi growth-2 | T cruzi growth-3 | 3T3 cytotox | 3T3 cytotox 2
Cc1ccccc1S(=O)(=O)N1CCCCN2[C@H](CO)[C@@H](c3ccc(-c4cccnc4)cc3)[C@@H]2C1 | x | -1 | 74 | x | x | x | x
C[C@@H]1CCCCO[C@@H](CN(C)Cc2ccc3c(c2)OCO3)[C@H](C)CN([C@@H](C)CO)C(=O)c2cc(NC(=O)c3ccncc3)ccc2O1 | 2 | -1 | 41 | x | x | x | x
COc1ccc(NC(=O)Nc2ccc3c(c2)CC(=O)N([C@@H](C)CO)C[C@@H](C)[C@@H](CN(C)C(=O)Nc2ccccc2)O3)cc1 | 4 | 0 | x | x | x | x | x
C[C@@H]1CCCCO[C@@H](CN(C)Cc2ccc(C(F)(F)F)cc2)[C@H](C)CN([C@H](C)CO)C(=O)c2cc(NC(=O)Nc3ccc(F)cc3)ccc2O1 | x | 0 | 110* | 92 | 108* | 10 | 57*
Cc1ccc(-c2ccc3c(c2)O[C@H](CN(C)C(=O)Nc2ccccc2)[C@H](C)CN([C@@H](C)CO)S3(=O)=O)cc1 | -1 | 10 | x | x | x | x | x
CCc1cnc(N2[C@@H](C#N)[C@@H](c3ccc(-c4cccc(F)c4)cc3)[C@@H]2CO)s1 | x | 1 | 108* | 101* | 106* | 29 | 60*
COc1ccc(CN(C)C[C@H]2OCCCC[C@@H](C)Oc3ccc(NS(=O)(=O)c4ccc(Cl)cc4)cc3C(=O)N([C@@H](C)CO)C[C@H]2C)cc1 | 0 | -1 | u | 82 | 68 | 38* | 106*
C[C@H](CO)N1C[C@H](C)[C@H](CN(C)Cc2ccccn2)Oc2cc(C#C[C@@H](C)O)ccc2S1(=O)=O | 1 | 3 | -10 | x | x | x | x
CCCNC(=O)C[C@@H]1CC[C@H]2[C@@H](COc3ccc(NC(=O)COC)cc3C(=O)N2C)O1 | x | 0 | 38 | x | x | x | x
C[C@@H]1CN([C@@H](C)CO)C(=O)c2cccc(NS(=O)(=O)c3cccs3)c2O[C@@H]1CN(C)Cc1ccc(Cl)c(Cl)c1 | 0 | 0 | 14 | x | x | x | x
C/C=C/c1ccc([C@H]2[C@@H](CO)N(S(=O)(=O)c3cccc(F)c3)[C@H]2C#N)cc1 | 0 | -1 | 111* | 91 | 93 | -8 | 26
C[C@H](CO)N1C[C@H](C)[C@@H](CN(C)C(=O)Cc2ccncc2)Oc2cc(C#CC3CCCC3)ccc2S1(=O)=O | x | -2 | 122* | 108* | 87 | 1 | u
COc1ccc(S(=O)(=O)N2C[C@H](O)COC[C@H]3O[C@@H](CC(=O)N(C)C)CC[C@@H]32)cc1 | x | -1 | -63 | x | x | x | x
COc1ccc(NC(=O)Nc2ccc3c(c2)C(=O)N([C@H](C)CO)C[C@H](C)[C@H](CN(C)C(=O)Nc2ccc(C(F)(F)F)cc2)OCCCC[C@H](C)O3)cc1 | -1 | 0 | u | 109* | 99* | 5 | 7
C[C@H](CO)N1C[C@H](C)[C@@H](CN(C)Cc2ccncc2)Oc2c(NC(=O)c3ccc(-c4nccs4)cc3)cccc2C1=O | -2 | -1 | x | x | x | x | x
COc1ccccc1NC(=O)N1CCCCN2[C@H](C1)[C@H](c1ccc(-c3cccc(C)c3)cc1)[C@@H]2CO | x | 0 | 92 | x | x | x | x
COc1ccc(S(=O)(=O)Nc2ccc3c(c2)C(=O)N([C@@H](C)CO)C[C@H](C)[C@H](CN(C)S(=O)(=O)c2ccc(Cl)cc2)OCCCC[C@@H](C)O3)cc1 | x | -2 | 99* | 104* | 84 | 10 | -23
COc1ccc(S(=O)(=O)Nc2ccc3c(c2)C(=O)N([C@H](C)CO)C[C@H](C)[C@H](CN(C)S(=O)(=O)c2ccc(Cl)cc2)OCCCC[C@@H](C)O3)cc1 | x | 4 | 94 | x | x | x | x
COc1ccccc1-c1ccc([C@@H]2[C@H](CO)N3CCCCN(C(=O)NC4CCCC4)C[C@@H]23)cc1 | x | 0 | 54 | x | x | x | x
O=S(=O)(NC[C@@H]1N[C@@H](CO)[C@@H]1c1ccccc1)c1ccccc1 | x | 2 | 61 | x | x | x | x
Cc1ccc(S(=O)(=O)N(C)C[C@@H]2OCCCC[C@@H](C)Oc3ccc(NC(=O)Nc4ccc(F)cc4)cc3C(=O)N([C@H](C)CO)C[C@H]2C)cc1 | x | -1 | 114* | 109* | 109* | -3 | 24
C[C@@H]1CN([C@H](C)CO)C(=O)c2cc(C#C[C@@H](C)O)cnc2O[C@H]1CN(C)C(=O)Nc1ccc(C(F)(F)F)cc1 | x | -2 | x | x | x | x | x
O=C(Nc1cccc(F)c1)N1CCCCN2[C@H](C1)[C@@H](c1ccc(C#CC3CC3)cc1)[C@@H]2CO | x | -1 | 85 | x | x | x | x
Cc1noc(C)c1S(=O)(=O)Nc1cccc2c1O[C@@H](CN(C)Cc1ccc(C(=O)Nc3ccccc3N)cc1)[C@@H](C)CN([C@H](C)CO)C2=O | x | 0 | x | x | x | x | x
C[C@H](CO)N1C[C@H](C)[C@@H](CN(C)Cc2cccnc2)OCc2cnnn2CCCC1=O | x | x | -20 | x | x | x | x
SMILES | IDH1 mut inh | GASC1 inh | T cruzi growth-1 | T cruzi growth-2 | T cruzi growth-3 | 3T3 cytotox | 3T3 cytotox 2
CC(C)C#Cc1ccc([C@H]2[C@@H](CO)N3CCCCN(C(=O)c4ccc5c(c4)OCO5)C[C@H]23)cc1 | x | -1 | 73 | x | x | x | x
C[C@@H]1CN([C@@H](C)CO)C(=O)c2cccc(NC(=O)c3cnccn3)c2O[C@@H]1CN(C)Cc1ccc2c(c1)OCO2 | x | 0 | 97* | 52 | 5 | 29 | 50*
COc1ccc(NC(=O)c2ccc(OC(C)C(=O)Nc3ccccc3C(F)(F)F)cc2)cc1Cl (configuration not stated) | 0 | x | x | x | x | x | x
C[C@@H]1CCCCO[C@@H](CN(C)Cc2ccccc2)[C@@H](C)CN([C@@H](C)CO)C(=O)c2cc(NS(=O)(=O)c3ccccc3)ccc2O1 | x | 0 | -5 | x | x | x | x
C[C@H](CO)N1C[C@H](C)[C@@H](CN(C)Cc2ccc3c(c2)OCO3)Oc2c(NC(=O)c3cnccn3)cccc2C1=O | x | 0 | 35 | x | x | x | x
O=C(c1ccc(F)cc1)N1CCCCN2[C@H](CO)[C@H](c3ccc(C#CC4(O)CCCC4)cc3)[C@@H]2C1 | x | -1 | 107* | 103* | -23 | 13 | 18
COc1ccc(CN(C)C[C@H]2OCCCC[C@H](C)Oc3ccc(NS(=O)(=O)c4ccc(F)cc4)cc3C(=O)N([C@@H](C)CO)C[C@H]2C)cc1 | x | 2 | 103* | 105* | 66 | 26 | 103*
CCCN1C[C@H](C)[C@H](OC)CN(C)C(=O)c2ccc(NC(=O)CC)cc2OC[C@@H]1C | 0 | -2 | 25 | x | x | x | x
CC(=O)Nc1ccccc1NS(=O)(=O)c1ccccc1[N+](=O)[O-] | 0 | x | x | x | x | x | x
Cc1cccc(S(=O)(=O)N2CCCCN3[C@H](CO)[C@@H](c4ccc(C#C[C@@H](C)O)cc4)[C@@H]3C2)c1 | x | 0 | 66 | x | x | x | x
O=C(C[C@H]1CC[C@@H]2[C@H](COC[C@H](O)CN2C(=O)Nc2cccc(Cl)c2)O1)N1CCCCC1 | x | 0 | -62 | x | x | x | x
